# Results from ChEMBL document CHEMBL1157503, “Affinity of 3-acyl substituted 4-quinolones at the benzodiazepine site of GABA(A) receptors” (Bioorg Med Chem, 2008).
# Test system: not listed separately
# Test: Displacement of [3H]flumazenil from human recombinant GABAA alpha-3-beta-2-gamma-2S receptor expressed in HEK293 cells
# Format: cell-based
# How it was run: (§1)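 HEK 293 membranes expressing human α1β2γ2s, α2β2γ2s or α3β2γ2s receptors, about 25 µg protein per 0.55 ml assay in Tris-citrate (50 mM, pH 7.1). Incubated with 1 nM ³H-flumazenil (final) for 40 min at 0–4 °C, then GF/C filtration and ice-cold washes. Nonspecific binding was set with 1 µM clonazepam. […] Mean ± SD of three determinations.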
row,SMILES,Ki
1,CCCCC(=O)c1c[nH]c2ccc(Cc3ccncc3)cc2c1=O,2.1 nM
2,O=C(CC1CCCC1)c1c[nH]c2ccc(Cc3ccccc3)cc2c1=O,13 nM
3,CCOC(=O)c1c[nH]c2ccc(Cc3ccccc3)cc2c1=O,7.2 nM
4,CCCCC(=O)c1c[nH]c2ccc(Cc3cccnc3)cc2c1=O,2.2 nM
5,CCCCC(=O)c1c[nH]c2ccc(CCCc3ccccc3)cc2c1=O,14.3 nM
6,CCCCC(=O)c1c[nH]c2ccc(CC)cc2c1=O,2.8 nM
7,O=C(CC1CCCC1)c1c[nH]c2ccc(Cc3cccnc3)cc2c1=O,23 nM
8,CCCCC(=O)c1c[nH]c2ccccc2c1=O,9.2 nM
9,CCCCC(=O)c1c[nH]c2ccc(Cc3ccc4ccccc4c3)cc2c1=O,8.8 nM
10,CCCC(=O)c1c[nH]c2ccc(Cc3ccccc3)cc2c1=O,1.56 nM
11,CCOC(=O)c1cnc2ccc(CC)cc2c1O,52 nM
12,CCCCC(=O)c1c[nH]c2ccc(Cc3ccccc3)cc2c1=O,0.61 nM
13,CCc1ccc2[nH]cc(C(=O)CC3CCCC3)c(=O)c2c1,74 nM
14,CCCCC(=O)c1c[nH]c2ccc(CCc3ccccc3)cc2c1=O,1.1 nM
15,CCCCC(=O)c1c[nH]c2ccc(Cc3ccccn3)cc2c1=O,2.2 nM

# Biological target: T1, GABA-A receptor; alpha-1/beta-2/gamma-2 (Homo sapiens, UniProt P14867+P18507+P47870)
# T1 sequence (P14867 whole entry): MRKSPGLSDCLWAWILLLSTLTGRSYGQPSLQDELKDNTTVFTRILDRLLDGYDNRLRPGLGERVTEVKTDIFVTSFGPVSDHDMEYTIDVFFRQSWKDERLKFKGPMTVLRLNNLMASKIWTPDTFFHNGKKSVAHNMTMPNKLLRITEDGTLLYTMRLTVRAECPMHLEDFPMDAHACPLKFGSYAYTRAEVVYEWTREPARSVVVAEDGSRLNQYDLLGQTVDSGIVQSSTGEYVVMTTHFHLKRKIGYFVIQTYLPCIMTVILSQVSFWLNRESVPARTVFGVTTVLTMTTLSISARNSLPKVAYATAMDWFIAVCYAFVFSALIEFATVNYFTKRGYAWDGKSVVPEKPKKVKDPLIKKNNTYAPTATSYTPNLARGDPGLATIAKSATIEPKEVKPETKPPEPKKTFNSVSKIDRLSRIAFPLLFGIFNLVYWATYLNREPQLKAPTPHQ
# T1 sequence (P47870 whole entry): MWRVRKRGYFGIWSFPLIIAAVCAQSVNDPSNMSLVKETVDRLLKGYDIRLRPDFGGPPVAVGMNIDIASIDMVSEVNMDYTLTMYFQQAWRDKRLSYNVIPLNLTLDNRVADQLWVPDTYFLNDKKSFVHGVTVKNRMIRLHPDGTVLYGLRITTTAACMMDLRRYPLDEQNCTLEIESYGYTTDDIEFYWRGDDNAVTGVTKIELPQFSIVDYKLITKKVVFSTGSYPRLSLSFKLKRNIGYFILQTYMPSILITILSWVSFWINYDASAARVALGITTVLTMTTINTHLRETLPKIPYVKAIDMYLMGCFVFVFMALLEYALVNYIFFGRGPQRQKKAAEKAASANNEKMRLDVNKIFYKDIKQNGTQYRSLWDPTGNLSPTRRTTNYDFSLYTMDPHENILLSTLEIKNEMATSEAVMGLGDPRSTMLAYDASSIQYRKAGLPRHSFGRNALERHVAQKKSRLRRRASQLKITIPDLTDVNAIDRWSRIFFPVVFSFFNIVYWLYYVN
# T1 sequence (P18507 whole entry): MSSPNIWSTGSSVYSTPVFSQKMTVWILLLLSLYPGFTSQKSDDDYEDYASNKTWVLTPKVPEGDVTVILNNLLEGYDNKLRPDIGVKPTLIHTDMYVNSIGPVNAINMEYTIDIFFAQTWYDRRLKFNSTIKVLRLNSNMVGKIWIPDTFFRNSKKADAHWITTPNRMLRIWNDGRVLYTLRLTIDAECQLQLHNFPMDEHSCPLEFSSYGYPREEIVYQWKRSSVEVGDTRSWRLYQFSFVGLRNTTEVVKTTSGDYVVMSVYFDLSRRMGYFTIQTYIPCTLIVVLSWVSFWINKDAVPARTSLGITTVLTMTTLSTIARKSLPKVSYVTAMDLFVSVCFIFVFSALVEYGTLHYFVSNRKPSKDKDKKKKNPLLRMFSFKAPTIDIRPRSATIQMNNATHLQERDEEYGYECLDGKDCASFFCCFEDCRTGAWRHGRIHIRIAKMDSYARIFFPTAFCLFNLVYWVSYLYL
# Test: Displacement of [3H]flumazenil from human recombinant GABAA alpha-1-beta-2-gamma-2S receptor expressed in HEK293 cells
# Format: cell-based
# How it was run: as §1
row,SMILES,Ki
1,CCCCC(=O)c1c[nH]c2ccc(Cc3ccncc3)cc2c1=O,0.39 nM
2,O=C(CC1CCCC1)c1c[nH]c2ccc(Cc3ccccc3)cc2c1=O,0.51 nM
3,CCCCC(=O)c1c[nH]c2ccc(Cc3cccnc3)cc2c1=O,0.12 nM
4,CCCCC(=O)c1c[nH]c2ccc(CCCc3ccccc3)cc2c1=O,3.2 nM
5,CCCCC(=O)c1c[nH]c2ccc(CC)cc2c1=O,0.38 nM
6,O=C(CC1CCCC1)c1c[nH]c2ccc(Cc3cccnc3)cc2c1=O,0.88 nM
7,CCCCC(=O)c1c[nH]c2ccccc2c1=O,0.97 nM
8,CCCCC(=O)c1c[nH]c2ccc(Cc3ccc4ccccc4c3)cc2c1=O,2.7 nM
9,CCOC(=O)c1cnc2ccc(Cc3ccccc3)cc2c1O,0.27 nM
10,CCCC(=O)c1c[nH]c2ccc(Cc3ccccc3)cc2c1=O,0.12 nM
11,CCOC(=O)c1cnc2ccc(CC)cc2c1O,5.9 nM
12,CCCCC(=O)c1c[nH]c2ccc(Cc3ccccc3)cc2c1=O,0.12 nM
13,CCc1ccc2[nH]cc(C(=O)CC3CCCC3)c(=O)c2c1,5.1 nM
14,CCCCC(=O)c1c[nH]c2ccc(CCc3ccccc3)cc2c1=O,0.53 nM
15,CCCCC(=O)c1c[nH]c2ccc(Cc3ccccn3)cc2c1=O,0.14 nM

# Organism: Homo sapiens
# Test: Selectivity ratio of Ki for human recombinant GABAA alpha-2-beta-2-gamma-2S receptor to Ki for human recombinant GABAA alpha-1-beta-2-gamma-2S receptor
# How it was run: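 Displacement of 1 nM [3H]flumazenil from HEK 293 membranes expressing human α2β2γ2s or α1β2γ2s receptors (about 25 µg protein per 0.55 ml), in 50 mM Tris-citrate pH 7.1, 40 min at 0–4 °C. Filtered on glass fibre. Nonspecific binding with 1 µM clonazepam. IC50 from 4–6 concentrations. […] Ratio is Ki α2/Ki α1.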
row,SMILES,Ratio Ki
1,CCCCC(=O)c1c[nH]c2ccc(Cc3ccncc3)cc2c1=O,7
2,CCCCC(=O)c1c[nH]c2ccc(CCCc3ccccc3)cc2c1=O,5
3,CCCCC(=O)c1c[nH]c2ccc(CC)cc2c1=O,4
4,CCCCC(=O)c1c[nH]c2ccc(Cc3ccc4ccccc4c3)cc2c1=O,8
5,CCCC(=O)c1c[nH]c2ccc(Cc3ccccc3)cc2c1=O,7
6,CCCCC(=O)c1c[nH]c2ccc(Cc3ccccc3)cc2c1=O,3
7,CCc1ccc2[nH]cc(C(=O)CC3CCCC3)c(=O)c2c1,6
8,CCCCC(=O)c1c[nH]c2ccc(CCc3ccccc3)cc2c1=O,3

# Test system: not listed separately
# Test: Displacement of [3H]flumazenil from human recombinant GABAA alpha-2-beta-2-gamma-2S receptor expressed in HEK293 cells
# Format: cell-based
# How it was run: as §1
row,SMILES,Ki
1,CCCCC(=O)c1c[nH]c2ccc(Cc3ccncc3)cc2c1=O,2.7 nM
2,CCCCC(=O)c1c[nH]c2ccc(CCCc3ccccc3)cc2c1=O,16 nM
3,CCCCC(=O)c1c[nH]c2ccc(CC)cc2c1=O,1.6 nM
4,CCCCC(=O)c1c[nH]c2ccc(Cc3ccc4ccccc4c3)cc2c1=O,22 nM
5,CCCC(=O)c1c[nH]c2ccc(Cc3ccccc3)cc2c1=O,0.81 nM
6,CCCCC(=O)c1c[nH]c2ccc(Cc3ccccc3)cc2c1=O,0.4 nM
7,CCc1ccc2[nH]cc(C(=O)CC3CCCC3)c(=O)c2c1,31 nM
8,CCCCC(=O)c1c[nH]c2ccc(CCc3ccccc3)cc2c1=O,1.7 nM

# Organism: Homo sapiens
# Test: Selectivity ratio of Ki for human recombinant GABAA alpha-3-beta-2-gamma-2S receptor to Ki for human recombinant GABAA alpha-1-beta-2-gamma-2S receptor
# How it was run: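 Ratio of the Ki at human α3β2γ2s to the Ki at human α1β2γ2s, both from ³H-flumazenil (1 nM) displacement in HEK 293 membranes (40 min, 0–4 °C, 1 µM clonazepam nonspecific).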
row,SMILES,Ratio Ki
1,CCCCC(=O)c1c[nH]c2ccc(Cc3ccncc3)cc2c1=O,5
2,O=C(CC1CCCC1)c1c[nH]c2ccc(Cc3ccccc3)cc2c1=O,25
3,CCOC(=O)c1c[nH]c2ccc(Cc3ccccc3)cc2c1=O,27
4,CCCCC(=O)c1c[nH]c2ccc(Cc3cccnc3)cc2c1=O,18
5,CCCCC(=O)c1c[nH]c2ccc(CCCc3ccccc3)cc2c1=O,4
6,CCCCC(=O)c1c[nH]c2ccc(CC)cc2c1=O,7
7,O=C(CC1CCCC1)c1c[nH]c2ccc(Cc3cccnc3)cc2c1=O,26
8,CCCCC(=O)c1c[nH]c2ccccc2c1=O,9
9,CCCCC(=O)c1c[nH]c2ccc(Cc3ccc4ccccc4c3)cc2c1=O,3
10,CCCC(=O)c1c[nH]c2ccc(Cc3ccccc3)cc2c1=O,13
11,CCOC(=O)c1cnc2ccc(CC)cc2c1O,9
12,CCCCC(=O)c1c[nH]c2ccc(Cc3ccccc3)cc2c1=O,5
13,CCc1ccc2[nH]cc(C(=O)CC3CCCC3)c(=O)c2c1,15
14,CCCCC(=O)c1c[nH]c2ccc(CCc3ccccc3)cc2c1=O,2
15,CCCCC(=O)c1c[nH]c2ccc(Cc3ccccn3)cc2c1=O,16

# Biological target: not listed separately
# Test: Displacement of [3H]flumazenil from GABAA receptor in rat cortical membrane
# Format: cell membranes
# How it was run: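 Rat cortex homogenized in Tris-HCl (30 mM, pH 7.4), washed by repeated centrifugation at 27,000g, incubated 30 min at 37 °C, then stored at −20 °C. About 50 µg protein per 0.55 ml assay in Tris-citrate (50 mM, pH 7.1) was incubated with 1 nM ³H-flumazenil for 40 min at 0–4 °C, then filtered on GF/C. Nonspecific binding was set with 1 µM clonazepam.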
row,SMILES,Ki
1,CCCCC(=O)c1c[nH]c2ccc(Cc3ccncc3)cc2c1=O,0.53 nM
2,CCc1ccc2[nH]cc(C(=O)CC3CCCCC3)c(=O)c2c1,30 nM
3,O=C(CC1CCCC1)c1c[nH]c2ccc(Cc3ccccc3)cc2c1=O,1 nM
4,CCOC(=O)c1c[nH]c2ccc(Cc3ccccc3)cc2c1=O,1.4 nM
5,CCCCC(=O)c1c[nH]c2ccc(Br)cc2c1=O,0.54 nM
6,CCc1ccc2[nH]cc(C(=O)Cc3ccccc3)c(=O)c2c1,69 nM
7,CCCCC(=O)c1c[nH]c2ccc(-c3ccccc3)cc2c1=O,28 nM
8,CCCCCCC(=O)c1c[nH]c2ccc(CC)cc2c1=O,2.1 nM
9,CCCCC(=O)c1c[nH]c2ccc(Cc3cccnc3)cc2c1=O,0.27 nM
10,CCCCC(=O)c1c[nH]c2ccc(CCCc3ccccc3)cc2c1=O,2.5 nM
11,CCCCC(=O)c1c[nH]c2ccc(CC)cc2c1=O,0.9 nM
12,O=C(CC1CCCC1)c1c[nH]c2ccc(Cc3cccnc3)cc2c1=O,1.5 nM
13,CCCCC(=O)c1c[nH]c2ccccc2c1=O,2.2 nM
14,CCCCC(=O)c1c[nH]c2ccc(Cc3ccc4ccccc4c3)cc2c1=O,1.3 nM
15,CCc1ccc2[nH]cc(C(=O)CC(C)CC)c(=O)c2c1 (stereo unspecified),18 nM
16,CCCCCC(=O)c1c[nH]c2ccc(CC)cc2c1=O,0.98 nM
17,CCc1ccc2[nH]cc(C(=O)CCC(C)C)c(=O)c2c1,2.5 nM
18,CCCCC(=O)c1c[nH]c2ccc([N+](=O)[O-])cc2c1=O,0.87 nM
19,CCCC(=O)c1c[nH]c2ccc(Cc3ccccc3)cc2c1=O,0.22 nM
20,CCOC(=O)c1cnc2ccc(CC)cc2c1O,20 nM
21,CCCCC(=O)c1c[nH]c2ccc(Cc3ccccc3)cc2c1=O,0.17 nM
22,CCc1ccc2[nH]cc(C(=O)CC3CCCC3)c(=O)c2c1,7.9 nM
23,CCCCC(=O)c1c[nH]c2ccc(CCc3ccccc3)cc2c1=O,0.42 nM
24,CCc1ccc2[nH]cc(C(=O)CCC(C)(C)C)c(=O)c2c1,19 nM
25,CCCCC(=O)c1c[nH]c2ccc(Cc3ccccn3)cc2c1=O,0.23 nM
